Bioassay records deposited in PubChem by several laboratories.
Compounds with a hit are over-represented: about 2.5% of the library has one in this group of screens.
UHRF1 MBD2 ctr – blocks human UHRF1 binding to methylated DNA; Q96T88; UHRF1 binding to methylated oligo, TR-FRET; inhibition, % at 4.4 µM; hit rate 0.75% among 370,000; AID 687016; in the data active = inhibition above about 21%;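 also: UHRF1 SRA domain binding a hemimethylated CpG hairpin DNA probe; 0% = median of test compound wells and 100% = reference inhibitor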
NS3 helicase inh – inhibitors of Hepatitis C virus NS3 helicase; NS3 helicase DNA unwinding, Cy5 molecular beacon fluorescence; inhibition, % at 10.9 µM; hit rate 0.56% among 290,000;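 active = inhibition above the mean of all tested compounds plus 3 SD, set per campaign, cut at about 35% in these data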;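 also: 0% = DMSO wells and 100% = thioflavine S control wells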
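System: NS3 helicase fragment of HCV / Schedule: 1 h at 25 °C / Control set: DMSO alone as 0% and 110 µM thioflavine S as 100% / Reagent: Cy5/quencher beacon DNA duplex and ATP to start / Technique: Cy5 fluorescence / Replication: singlicate / Evaluation: % inhibition of end-to-start signal ratio versus controls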
MBD2 DNA inh – blocks human MBD2 binding to methylated DNA; Q9UBB5; TR-FRET, MBD2 binding to methylated oligonucleotide; inhibition, % at 4.4 µM; hit rate 0.31% among 370,000; in the data active = inhibition above about 13%
DSG3 Ab inh – inhibitors of pemphigus antibody binding to human desmoglein-3; binding (percent of control), % at 10 µM; AID 588358; hit rate 0.48% among 310,000; P32926; DSG3-coupled beads, scFv-anti-DSG3-GFP binding, flow cytometry; stronger effect = lower value;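 active = binding more than 3 SD below its plate's average and above zero; inconclusive = below that plate limit but binding exactly zero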
SUMO1 PPI mod – modulators of human SUMO1-mediated protein-protein interactions; SUMO1 binding to a labelled peptide, TR-FRET, 1 h; inhibition, % at 20 µM; hit rate 0.33% among 360,000; AID 602429; in the data active = inhibition above about 37%
DNMT1 inh – DNMT1 (human) enzyme inhibition; AID 588458; DNMT1 molecular beacon, Hinp1I cleavage, fluorescence; hit rate 0.83% among 360,000; inhibition (reported as % activation of signal), % at 10 µM; in the data active = inhibition above about 50%
Target sequence (P26358 504-1616 limits assumed): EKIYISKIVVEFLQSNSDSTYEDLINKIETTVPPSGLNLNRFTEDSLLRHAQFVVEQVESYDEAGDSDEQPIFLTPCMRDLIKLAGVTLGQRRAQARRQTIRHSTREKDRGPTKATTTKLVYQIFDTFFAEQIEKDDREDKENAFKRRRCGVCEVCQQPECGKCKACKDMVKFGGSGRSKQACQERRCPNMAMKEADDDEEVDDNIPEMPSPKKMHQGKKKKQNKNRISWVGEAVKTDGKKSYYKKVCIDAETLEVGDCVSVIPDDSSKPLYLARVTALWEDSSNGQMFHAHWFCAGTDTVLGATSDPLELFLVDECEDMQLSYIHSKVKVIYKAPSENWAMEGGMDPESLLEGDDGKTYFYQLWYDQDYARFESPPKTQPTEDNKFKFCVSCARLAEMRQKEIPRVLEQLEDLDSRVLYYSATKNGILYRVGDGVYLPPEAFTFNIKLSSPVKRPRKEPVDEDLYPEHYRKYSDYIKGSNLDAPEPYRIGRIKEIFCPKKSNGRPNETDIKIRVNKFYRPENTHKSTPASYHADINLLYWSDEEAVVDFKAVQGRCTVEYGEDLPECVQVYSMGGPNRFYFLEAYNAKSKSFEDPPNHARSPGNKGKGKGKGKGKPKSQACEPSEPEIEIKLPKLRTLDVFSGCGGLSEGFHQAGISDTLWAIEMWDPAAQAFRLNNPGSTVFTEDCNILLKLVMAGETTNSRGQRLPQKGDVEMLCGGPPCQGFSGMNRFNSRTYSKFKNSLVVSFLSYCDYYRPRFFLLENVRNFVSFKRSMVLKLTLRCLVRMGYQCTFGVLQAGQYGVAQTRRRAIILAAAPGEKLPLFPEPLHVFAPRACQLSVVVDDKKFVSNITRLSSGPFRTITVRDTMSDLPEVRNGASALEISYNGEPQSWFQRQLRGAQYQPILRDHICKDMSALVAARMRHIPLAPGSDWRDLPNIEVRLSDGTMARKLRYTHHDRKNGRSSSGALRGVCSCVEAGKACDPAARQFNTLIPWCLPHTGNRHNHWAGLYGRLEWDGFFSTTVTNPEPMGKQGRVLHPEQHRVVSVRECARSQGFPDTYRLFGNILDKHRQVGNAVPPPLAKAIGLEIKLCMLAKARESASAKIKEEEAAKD
* marks the source's active call; other numbers are inactive results; ? = inconclusive; / = no result given.

SMILES	UHRF1 MBD2 ctr	NS3 helicase inh	MBD2 DNA inh	DSG3 Ab inh	SUMO1 PPI mod	DNMT1 inh
CCc1nnc(NC(=O)CSc2ccc(-c3ccc(-n4cccn4)cc3)nn2)s1	1	/	0	77*	-2	3
COc1ccccc1/C=c1\sc2nc(-c3ccccc3OC)nn2c1=O	-3	24	3	92	-1	-17
O=C1CSC(=S)N1c1cccc(Cl)c1	-2	3	-3	97	5	13
CCCCN1C(=O)C(CC(=O)NCc2cccc3ccccc23)CC(C(=O)N2CCOCC2)=C1C (stereo not given)	22*	/	5	100	-3	2
COc1ccc(/C=C/c2nc(-c3ccccc3O)n[nH]2)cc1	66*	-20	4	/	-4	-20
COC(=O)c1ccc(N=NNc2cccc(Br)c2)cc1	-2	5	4	104	2	4
Cc1cc(C)c(C)c(S(=O)(=O)N2CCC(C(=O)Nc3ccccc3N3CCOCC3)CC2)c1C	3	0	4	1.0*	-2	1
Cn1ccnc1SCc1cn2cc(Br)ccc2n1	4	-2	-6	104	0	4
NS(=O)(=O)c1ccc(NC(=S)N2CCN(c3ccc(Cl)c(Cl)c3)CC2)cc1	5	-18	0	53*	-2	1
O=C(N/N=C\C=C\c1ccc(Br)cc1)c1ccc2c(c1)OCO2	1	3	1	93	45*	81*
O=C(/C=C/c1cccc(F)c1)Nc1cc(S(=O)(=O)N2CCOCC2)ccc1N1CCCC1	-3	-6	3	-24*	-1	13
CC(C)Oc1ccc(CCC(=O)N/N=C/c2ccncc2)cc1	27*	9	0	100	-2	3
C[C@@H]1CN([C@H](C)CO)S(=O)(=O)c2ccc(C#CC3CCCC3)cc2O[C@H]1CN(C)C(=O)Cc1ccccc1	22*	/	10	/	4	-7
Cn1c(SCC(=O)N/N=C/C=C/c2ccco2)nc2ccccc21	9	13	13	102	-1	57*
CCOc1cccc(C(=O)Nc2cccc(-c3nnc(-c4ccc(C)cc4)o3)c2)c1	3	3	5	127	0	66*
CCOC(=O)c1cc(-c2ccc(/C=C3/C(=O)N(c4ccc(C(=O)O)cc4)N=C3C)o2)ccc1Cl	-1	17	-8	63*	36	30
O=C(NCc1nnc2n1CCCCC2)c1ccc(Cl)cc1Cl	1	5	-6	106	-2	1
COc1ccc(/C=C/c2nc(-c3ccccc3O)n(-c3ccccc3)n2)cc1	0	3	7	98	29	-10
CCCCCCO	0	/	-3	105	-2	0
Cc1c(NC(=O)/C=C/c2cn(-c3ccccc3)nc2-c2ccc(F)cc2)c(=O)n(-c2ccccc2)n1C	47*	/	-4	100	-15	0
O=S(=O)(NCc1csc(-c2cccnc2)n1)c1ccc(F)cc1	3	6	4	99	0	2
O=c1c2ccccc2sn1-c1nccs1	9	4	5	28*	5	0
CC(Sc1nnc(COc2ccc([N+](=O)[O-])cc2)n1-c1ccccc1)C(=O)O (stereo not given)	/	2	/	101	-8	-2
Cc1cccc(CC(=O)NC2CCCCCC2)c1	1	-2	2	109	4	-5
O=C(NCC1CCCN(C(=O)c2cccc(C(F)(F)F)c2)C1)c1ccc(F)cc1 (stereo not given)	-3	-7	-5	108	-1	0
SMILES	UHRF1 MBD2 ctr	NS3 helicase inh	MBD2 DNA inh	DSG3 Ab inh	SUMO1 PPI mod	DNMT1 inh
CCCn1c(NC(=O)c2ccc(Br)cc2)nc2ccccc21	-3	12	-2	85*	15	1
O=[N+]([O-])c1ccc(S(=O)(=O)CC2CSc3nc4ccccc4n32)cc1 (stereo not given)	3	10	-2	-10*	-27	1
COC(=O)c1cc(Br)c(=O)n(-c2ccccn2)c1	37*	0	-6	/	0	-4
O=C(COc1cccc(NC(=O)c2ccccc2)c1)c1ccccc1	27*	4	8	103	-2	-2
CC(=O)c1cccc(NC(=O)c2cccc(N3C(=O)c4ccccc4C3=O)c2)c1	-1	-4	-4	113	61*	0
O=C(c1coc2ccc(O)cc12)C1CC1	21*	6	-10	99	0	1
Nc1c(S(=O)(=O)c2ccccc2)cnc2c(-c3ccc(F)cc3)cnn12	6	3	-1	-18*	0	7
CCc1ccccc1Nc1nn2c(=O)c3ccc(C(=O)NCc4ccccn4)cc3nc2s1	2	-13	2	110	39*	-5
O=C(NC1CSC/C1=N\O)c1ccccc1 (stereo not given)	0	0	-1	82*	-2	-2
Cc1cc(NC(=O)CSc2nc3ccccc3c(=O)n2-c2ccccc2)no1	0	2	3	82	6	-2
COc1ccc(CCNC(=O)c2cc3cccc(OC)c3oc2=O)cc1OC	-1	1	1	106	-34	2
N#Cc1nc(-c2ccc(OCc3ccccc3)cc2)oc1N1CCC(C(N)=O)CC1	-3	-6	-4	66*	19	8
Cc1c(C#N)c(NC(=O)CCl)n(Cc2ccccc2)c1C	-3	-5	0	102	0	4
COc1cc(/C=C2\SC(=S)NC2=O)ccc1OS(=O)(=O)c1ccccc1	/	16	/	/	/	/
Cc1cc(C)c(S(=O)(=O)N(C)Cc2cnn(C)c2)c(C)c1	2	5	-2	/	-5	-8
O=C(N/N=C/c1ccc(OC(F)F)cc1)c1ccc(CSc2nc3ccccc3[nH]2)cc1	25*	6	13	106	-1	-13
Cn1nc(-c2ccccc2)cc1NC(=O)CCCC(=O)O	-2	10	0	119	1	1
OC(CNCc1ccccc1)COCc1ccc(Cl)cc1 (stereo not given)	3	-3	2	99	-1	1
COc1ccc(/C=N/NC(=O)c2ccc(COc3cccc4cccnc34)cc2)cc1O	-5	-10	-3	94	-1	-7
O=C(NCCC1=CCCCC1)C1CCCN(S(=O)(=O)c2cccnc2)C1 (stereo not given)	2	-6	1	108	4	0
CCc1ccc(OCC(=O)NC(=S)Nc2ccc(C(C)=O)cc2)c(Br)c1	24*	-2	7	95	0	34
